Screens deposited in PubChem by several laboratories.
In the library only some 3.6% were active in any assay of this set; here they are far more common.
UCH37 inh: blocks the human deubiquitinase UCH37 | Q9Y5K5 | purified proteasome/UCH37, Ub-AMC cleavage fluorescence | inhibition, % (test concentration not listed) | 0.33% of 330,000 active | AID 588478;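 active = mean inhibition over replicate wells above about 20%, limit read from the data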;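 note: 0% = compound-free wells with enzyme and 100% = wells lacking proteasome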
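Schedule: 30 min plus 25 min, room temperature / Material: human UCH37 within purified proteasomes / Technique: AMC fluorescence intensity at 355/460 nm / Buffer or medium: pH 7.4 Tris-HCl (50 mM) with ovalbumin, ATP-MgCl2, DTT / Controls: wells without proteasome as full block, compound-free enzyme plus substrate as uninhibited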
ATG4B inh: inhibitors of human ATG4B cysteine protease; Q9Y4P1; ATG4B cleavage of LC3-PLA2, NBD-HPC fluorescence, 1 h; inhibition, % at 8.33 µM; 0.51% of 340,000 active; in the data active = inhibition above about 40%
Target sequence (Q9Y4P1 whole entry, looked up): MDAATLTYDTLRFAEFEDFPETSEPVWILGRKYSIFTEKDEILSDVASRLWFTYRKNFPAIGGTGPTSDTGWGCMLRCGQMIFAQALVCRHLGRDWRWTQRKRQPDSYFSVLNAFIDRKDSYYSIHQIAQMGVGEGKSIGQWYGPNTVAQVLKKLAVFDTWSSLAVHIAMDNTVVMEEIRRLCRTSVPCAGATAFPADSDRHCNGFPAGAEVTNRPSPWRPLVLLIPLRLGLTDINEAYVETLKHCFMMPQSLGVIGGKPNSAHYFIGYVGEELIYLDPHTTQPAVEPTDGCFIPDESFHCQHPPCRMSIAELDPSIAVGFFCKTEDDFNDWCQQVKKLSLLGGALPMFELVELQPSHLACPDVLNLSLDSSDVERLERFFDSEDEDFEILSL
SENP1 FRET inh: SENP1 (human) catalytic domain inhibition; recombinant SENP1 catalytic domain, CyPet-SUMO1-YPet FRET cleavage; inhibition, % at 10 µM; 0.21% of 360,000 active;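 active = inhibition at least 30% at 10 µM, raw YFP signal under a set limit, fluorescence ratio 0.5 to 1.5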;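 note: 0% = enzyme with DMSO and 100% = no enzyme wells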
Target sequence (Q9P0U3 419-644 limits assumed): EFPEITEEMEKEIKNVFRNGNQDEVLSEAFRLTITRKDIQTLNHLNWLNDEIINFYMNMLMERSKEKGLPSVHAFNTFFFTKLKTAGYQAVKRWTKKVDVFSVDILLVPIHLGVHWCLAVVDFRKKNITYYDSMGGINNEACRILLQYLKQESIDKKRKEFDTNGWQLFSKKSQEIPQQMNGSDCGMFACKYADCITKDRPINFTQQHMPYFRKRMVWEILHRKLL
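Test system: hSENP1 catalytic domain, recombinant; Amount: 20 pM final SENP1 enzyme; Medium: Tris pH 8 buffer plus EDTA, NaCl, BME, BSA, NP40, catalase; Schedule: 50 min enzyme reaction, room temperature, light-protected; Technique: FRET fluorescence in CFP and YFP emission channels; Controls: no-enzyme wells low, DMSO-plus-enzyme wells high control.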
NadD inh: blocks S. aureus nicotinate mononucleotide adenylyltransferase; inhibition, % at 20 µM; purified NadD enzyme, colorimetric absorbance read-out; AID 602399; 0.78% of 360,000 active; in the data active = inhibition above about 26%
NR3A LBD binder: NR3A (human) ligand-binding domain modulation. NR3A LBD differential scanning fluorimetry, Tm shift; 0% = protein alone, 100% = glycine-bound protein. Tm shift relative to glycine control, % at 25 µM. 2.5% of 340,000 active;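 active = melting temperature shift of at least 10% of the positive control shift, at one fixed dose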
* = called active by the depositor; x = no result given; ! = a repeat was not active.

SMILES | UCH37 inh | ATG4B inh | SENP1 FRET inh | NadD inh | NR3A LBD binder
O=C(N/N=C/c1ccccn1)c1ccc(NC(=O)c2cccc([N+](=O)[O-])c2)cc1 | x | 3.2 | -0.6 | 19.3 | 2.4
COc1cccc(/C=C2\SC(=S)N(CC3CCCO3)C2=O)c1 (stereo not drawn) | 3.3 | 12.4 | -0.6 | -4.1 | 6.9
O=C(CN=C1NS(=O)(=O)c2ccccc21)OCC(=O)c1cc(F)ccc1F | -2.0 | -7.1 | 1.9 | 0.0 | -0.7
CC(=NNC(=O)CN(c1ccccc1)S(C)(=O)=O)c1ccccc1O | -0.3 | x | x | x | x
Cc1ccc(NC(=O)C2CCN(S(=O)(=O)c3ccc4c(c3)NC(=O)C(C)S4)CC2)cc1Cl (stereo not drawn) | 3.1 | 2.7 | 1.9 | 20.1 | 10.1*
COc1ccc(OC)c(Nc2nc(-c3sc(N)nc3C)cs2)c1 | 3.4 | -30.1 | -12.5 | 31.8* | -19.9
COc1ccccc1N1CCN(N=C/C=C\c2ccco2)CC1 | 8.0 | x | x | x | x
Cc1cccc(N=Cc2nc(-c3ccccc3Br)oc2O)n1 | 2.6 | x | x | x | x
CCCCN1C(=O)/C(=C2/Sc3ccccc3N2C)SC1=Nc1ncn[nH]1 | -48.2 | x | x | x | x
NS(=O)(=O)c1cccc(NC(=O)Nc2ccc(Cl)cc2)c1 | 2.2 | 12.2 | 0.9 | 2.3 | 35.8*
Cc1cc2ncn(N=Cc3ccc([N+](=O)[O-])s3)c2cc1C | 1.8 | x | x | x | x
Cc1cc(/C=C2/C(=N)N3C(=NC2=O)SN=C3S(C)(=O)=O)c(C)n1-c1ccc(F)cc1 | -0.6 | 4.3 | -89.5 | 16.8 | -0.7
Cc1cc(O)c2c(c1)C(=O)c1cc(O)cc(O)c1C2=O | 3.4 | 1.4 | 10.7 | -0.4 | 10.4*
Cc1ccccc1-n1c(SCC(=O)N/N=C/c2sccc2C)nc2ccccc2c1=O | x | 4.9 | 0.1 | -4.4 | 2.7
C[C@H](CO)N1C[C@H](C)[C@@H](CN(C)C(=O)NC2CCCCC2)Oc2c(NC(=O)Nc3ccc(C(F)(F)F)cc3)cccc2C1=O | 4.9 | -10.9 | -0.1 | -4.6 | 10.9*
COc1ccc(C2=CSC(/N=C/c3ccc(F)cc3)=NN2)cc1 | x | 2.6 | -7.8 | 5.1 | 21.2*
CN(/N=C/c1c[nH]c2ccccc12)c1cnn(-c2ccc(F)c(Cl)c2)c(=O)c1Cl | x | -5.6 | 22.2 | 17.5 | 259.4*
CCCOc1ccc(C=NNc2ccccc2[N+](=O)[O-])c(O)c1 | 10.7 | x | x | x | x
Cc1ccc(C(=O)NN=Cc2ccc[nH]2)cn1 | 12.6 | x | x | x | x
O=C(NN=Cc1ccc(-c2ccc([N+](=O)[O-])cc2)o1)c1ccc2c(c1)OCO2 | 5.9 | x | x | x | x
CC(C)(C)C(=O)c1c(N)[nH]c(C(=O)c2ccccc2)c1-c1ccc(Cl)cc1Cl | x | x | -2.9 | 3.3 | x
Cc1ccc(N=C2NC(=O)/C(=C/C=C/c3ccco3)S2)cc1 | 3.8 | 31.1 | -11.8 | 34.2* | 1.5
COc1cccc(NC(=O)c2ccc(-c3ccc([N+](=O)[O-])cc3)o2)c1 | 9.8 | -4.8 | -26.4 | 15.2 | 16.9*
C/C(=N\Nc1ccc(C(F)(F)F)cc1[N+](=O)[O-])C1CC1 | x | 11.5 | 0.8 | 3.6 | 14.3*
COC(=O)NN=Cc1ccc(OCCSc2ccc(Cl)cc2)c(OC)c1 | -0.6 | x | x | x | x
SMILES | UCH37 inh | ATG4B inh | SENP1 FRET inh | NadD inh | NR3A LBD binder
O=[N+]([O-])c1cc(Cl)cc(/C=N/Nc2nc3ccccc3s2)c1O | x | 12.3 | -3.5 | 7.5 | 20.0*
O=C(CNc1ccc2ccccc2c1)N/N=C/c1ccc(OC(=O)/C=C/c2ccco2)cc1 | x | 1.4 | -5.1 | 25.1 | 21.0*
Oc1ccc(C=NNC(=S)Nc2cccnc2)nc1 | x | -10.5 | -3.1 | 0.9 | 11.0*
C[C@H](CO)N1C[C@H](C)[C@@H](CN(C)C(=O)Nc2ccc(C(F)(F)F)cc2)Oc2c(NC(=O)Nc3ccccc3)cccc2C1=O | 2.4 | -18.2 | -1.8 | -7.9 | 14.7*
C[C@@H]1CC[C@H](O)C=CC(=O)O[C@H](C)CC[C@H](O)C=CC(=O)O1 | 2.2 | x | x | x | x
CC(=Cc1ccccc1)C=C1SC(=S)N(CCCC(=O)Nc2ccc(C(=O)O)c(O)c2)C1=O | x | x | -3.4 | 18.8 | x
ON=C(COc1ccccc1O)c1ccccc1 | 1.1 | x | x | x | x
N#C/C(=C(/O)CON=Cc1ccccc1Cl)c1nc2ccccc2[nH]1 | 0.3 | x | x | x | x
COc1cc(/C=N/Nc2ccccc2[N+](=O)[O-])ccc1OC(=O)c1ccccc1F | x | -7.6 | 6.0 | -0.3 | 0.5
CCOc1c(OC(C)=O)ccc(/C=C2\N=C(SCC)SC2=O)c1[N+](=O)[O-] | 5.9 | 22.0 | 2.2 | 4.7 | 14.2*
Cc1[nH]c(=S)[nH]c(=O)c1CCC1OCCO1 | 3.8 | 2.8 | 1.7 | -9.0 | 13.5*
CC(=NNC(=S)Nc1ccc(F)cc1)C1CC1 | 4.1 | x | x | x | x
COc1cccc(C(C)=NNC(=O)c2ccc(N(C)C)cc2)c1 | 3.9 | x | x | x | x
OC(COCc1ccccc1)CN1CCN(c2ccccc2)CC1 (stereo not drawn) | 1.9 | -8.2 | 1.7 | -6.2 | 1.7
CC1=NN(c2nc(-c3ccc(Cl)cc3)cs2)C(=O)C1 | 4.2 | 3.2 | 2.1 | 11.4 | 19.4*
O=C(Nc1ccc(Oc2ncnc3cc(Cl)ccc23)nc1)c1ccc(F)cc1 | -1.6 | 2.9 | x | x | 6.3
O=C(c1ccc(COc2ccccc2Cl)o1)N1CCN(Cc2ccc3c(c2)OCO3)CC1 | 1.9 | 18.0 | -1.2 | -3.1 | 15.4*!
Cc1cccc(C)c1NC(=S)NN=Cc1ccc(C(=O)O)cc1 | 8.3 | x | x | x | x
COc1cc(C)c(CNc2cccc(C)c2)cc1C | 2.6 | 7.1 | -0.1 | -6.9 | 2.1
CCc1ccc(C(=O)N/N=C/c2cccc3ccccc23)nc1 | x | -14.9 | -2.7 | -3.0 | 11.5*
CC(=O)Nc1cccc(-c2csc(Nc3ccc(Cl)cn3)n2)c1 | -2.0 | -6.9 | 1.3 | -7.9 | 13.9*
O=C(COC(=O)COc1ccc(Br)cc1)NCCC1=CCCCC1 | -1.4 | 7.5 | 2.6 | 0.2 | 12.2*
CC(=O)Nc1cccc(C)c1 | 3.6 | -3.4 | -0.6 | 2.7 | 3.0
Cc1cc(SCC(=O)NCC2CCCO2)nc2ccccc12 (stereo not drawn) | 4.0 | -7.8 | 57.2* | -7.1 | 2.3
O=[N+]([O-])c1ccc(NN=Cc2ccc(O)cc2)nc1 | 3.7 | 2.9 | -35.2 | -1.8 | 25.7*
SMILES | UCH37 inh | ATG4B inh | SENP1 FRET inh | NadD inh | NR3A LBD binder
CC(C)S(=O)(=O)c1nsc2nc(=O)c(/C=C3\C=Nc4ccccc43)c(N)n12 | -1.3 | 16.8 | -33.9 | 2.2 | 23.4*
Nc1ccc2c(c1)Cc1cc(N)c(Cl)cc1-2 | x | 3.5 | -5.7 | 4.5 | 8.6
C=CCn1c(SCC(=O)Nc2ccccc2CC)nnc1-c1ccncc1 | 1.6 | 1.3 | 1.1 | -10.7 | -1.4
CC(=O)Nc1ccc(C=NNc2nc3ccccc3s2)cc1 | 0.4 | x | x | x | x
Cc1nc2ccc(NC(=O)COc3ccccc3F)cc2s1 | -1.8 | -5.0 | -0.9 | -7.2 | -16.9
CC(=O)Nc1cccc(C(C)=NNC(=O)c2ccc(NS(=O)(=O)c3cccs3)cc2)c1 | 7.3 | x | x | x | x
